# Reference: ChEMBL document CHEMBL3244090, “Combined high oxytocic with negligible antidiuretic and pressor activities in multisubstituted oxytocins” (J Med Chem, 1977)
# *1 amine or outer side, *2 acyl side, *3 side chain or, on linkers, in order; H or OH if unused. Where a SMILES comes first, the peptide text is derived from it. Bridges are numbered along the chain shown (N, C = ends). X1 = O=C([C@H](O)CS[*:2])[*:1]
# Legend:
# [1] = Ratio of oxytocic potency to antidiuretic activity in rat; set-up: species or system Urine
# [2] = Oxytocic potency in rat uterus; format: functional
# In short: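 Isolated uterine horns from rats in natural estrus. The standard was given repeatedly until reproducible values were obtained. After the preparation was exposed to an analogue, several further doses of standard were needed before the standard's potency became consistent between analogue injections.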
# Gallus gallus = assay: Vasodepressor activity in conscious chicken; format: ADME, organism-based; conditions: in vivo
# In short: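 Vasodepressor assay run in conscious chickens.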
# Rattus norvegicus [3] = species: Rattus norvegicus; assay: Vasopressor activity in rat; format: ADME, organism-based; conditions: in vivo
# In short: (§1)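 Pressor and antidiuretic assays run in anesthetized male rats.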
# Rattus norvegicus [4] = assay: Antidiuretic activity in iv dosed rat; format: ADME, organism-based, Urine; conditions: in vivo; in short: as §1
Compound,Activity (Gallus gallus),Activity (Rattus norvegicus [3]),Activity (Rattus norvegicus [4]),Ratio [1],Activity [2]
CC[C@H](C)[C@@H]1NC(=O)[C@H](Cc2ccc(O)cc2)NC(=O)[C@@H](N)CSSC[C@@H](C(=O)N2CCC[C@H]2C(=O)N[C@@H](CC(C)C)C(=O)NCC(N)=O)NC(=O)[C@H](CC(N)=O)NC(=O)[C@H]([C@@H](C)O)NC1=O (H-CYITNCPLG-NH2; disulfide 1-6),1480 U/mg,0.43 U/mg,1.8 U/mg,500,923 U/mg
CC[C@H](C)[C@@H]1NC(=O)[C@H](Cc2ccc(O)cc2)NC(=O)[C@H](O)CSSC[C@@H](C(=O)N2CCC[C@H]2C(=O)N[C@@H](CC(C)C)C(=O)NCC(N)=O)NC(=O)[C@H](CC(N)=O)NC(=O)[C@H](CCC(N)=O)NC1=O (YIQNCPLG-NH2; linker N-5 via X1),1778 U/mg,14.7 U/mg,16.6 U/mg,40,1275 U/mg
CC[C@H](C)[C@@H]1NC(=O)[C@H](Cc2ccc(O)cc2)NC(=O)[C@H](O)CSSC[C@@H](C(=O)NCC(=O)N[C@@H](CC(C)C)C(=O)NCC(N)=O)NC(=O)[C@H](CC(N)=O)NC(=O)[C@H]([C@@H](C)O)NC1=O (YITNCGLG-NH2; linker N-5 via X1),50 U/mg,,0.048 U/mg,7000,337 U/mg

# Now from value to compound, other results behind:
Activity (Gallus gallus),Activity (Rattus norvegicus [3]),Activity (Rattus norvegicus [4]),Compound,Ratio [1],Activity [2]
224 U/mg,0.3 U/mg,0.01 U/mg,CC[C@H](C)[C@@H]1NC(=O)[C@H](Cc2ccc(O)cc2)NC(=O)[C@@H](N)CSSC[C@@H](C(=O)NCC(=O)N[C@@H](CC(C)C)C(=O)NCC(N)=O)NC(=O)[C@H](CC(N)=O)NC(=O)[C@H](CCC(N)=O)NC1=O (H-CYIQNCGLG-NH2; disulfide 1-6),6500,65 U/mg
8.6 U/mg,,0.001 U/mg,CC[C@H](C)[C@@H]1NC(=O)[C@H](Cc2ccc(O)cc2)NC(=O)[C@@H](N)CSSC[C@@H](C(=O)NCC(=O)N[C@@H](CC(C)C)C(=O)NCC(N)=O)NC(=O)[C@H](CC(N)=O)NC(=O)[C@H]([C@@H](C)O)NC1=O (H-CYITNCGLG-NH2; disulfide 1-6),135000,175 U/mg
507 U/mg,3.1 U/mg,2.7 U/mg,CC[C@H](C)[C@@H]1NC(=O)[C@H](Cc2ccc(O)cc2)NC(=O)[C@@H](N)CSSC[C@@H](C(=O)N2CCC[C@H]2C(=O)N[C@@H](CC(C)C)C(=O)NCC(N)=O)NC(=O)[C@H](CC(N)=O)NC(=O)[C@H](CCC(N)=O)NC1=O [OXYTOCIN],200,546 U/mg
